Source: ChEMBL document CHEMBL4823246, “Fragment-like Chloroquinolineamines Activate the Orphan Nuclear Receptor Nurr1 and Elucidate Activation Mechanisms” (J Med Chem, 2021)
Each block holds one compound with its values, some of them ahead of it. The source made the active and inactive calls. The calls are words filed in the database; no cut-off is given here.

Tests used:
Assay type in all cases: cell-based
[1] = target: T1, Nuclear receptor subfamily 4 group A member 2 (Homo sapiens, UniProt P43354); assay: Agonist activity at Gal4-fused human Nurr1 LBD expressed in HEK293T cells co-expressing firefly luciferase assessed as luciferase activity at 300 uM incubated for 12 to 14 hrs by hybrid reporter gene assay; conditions: time 12-14 hrs
Procedure, shortened: (§1)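 HEK293T cells, seeded 3 × 10⁴/well the day before, were transiently transfected with a Gal4–human Nurr1 LBD hybrid receptor, a Gal4-responsive firefly luciferase reporter (pFR-Luc) and SV40-renilla luciferase. Five hours later cells received compound in Opti-MEM with 0.1% DMSO for 12−14 h, then a dual-luciferase read-out. Firefly/renilla ×1000 gave RLU; fold activation was taken vs DMSO. Duplicates, ≥3 independent runs; EC50/IC50 are mean SD.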

[2] = target: T1, Nuclear receptor subfamily 4 group A member 2; assay: Agonist activity at Gal4-fused human Nurr1 LBD expressed in HEK293T cells co-expressing firefly luciferase assessed as luciferase activity incubated for 12 to 14 hrs by hybrid reporter gene assay
[3] = target: T1, Nuclear receptor subfamily 4 group A member 2; assay: Agonist activity at Gal4-fused human Nurr1 LBD expressed in HEK293T cells co-expressing firefly luciferase assessed as luciferase activity at 30 uM incubated for 12 to 14 hrs by hybrid reporter gene assay; conditions: time 12-14 hrs; procedure, shortened: as §1
[4] = target: T1, Nuclear receptor subfamily 4 group A member 2; assay: Inverse agonist activity at Gal4-fused human Nurr1 LBD expressed in HEK293T cells co-expressing firefly luciferase assessed as luciferase activity incubated for 12 to 14 hrs by hybrid reporter gene assay; procedure, shortened: as §1
[5] = target: T1, Nuclear receptor subfamily 4 group A member 2; assay: Agonist activity at Gal4-fused human Nurr1 LBD expressed in HEK293T cells co-expressing firefly luciferase assessed as luciferase activity at 100 uM incubated for 12 to 14 hrs by hybrid reporter gene assay; conditions: time 12-14 hrs; procedure, shortened: as §1
[6] = target: T1, Nuclear receptor subfamily 4 group A member 2; assay: Agonist activity at Gal4-fused human Nurr1 LBD expressed in HEK293T cells co-expressing firefly luciferase assessed as luciferase activity at 200 uM incubated for 12 to 14 hrs by hybrid reporter gene assay; conditions: time 12-14 hrs; procedure, shortened: as §1
[7] = target: T1, Nuclear receptor subfamily 4 group A member 2; assay: Agonist activity at Gal4-fused human Nurr1 LBD expressed in HEK293T cells co-expressing firefly luciferase assessed as luciferase activity at 10 uM incubated for 12 to 14 hrs by hybrid reporter gene assay; conditions: time 12-14 hrs; procedure, shortened: as §1
[8] = target: T2, Retinoic acid receptor RXR-alpha (Homo sapiens) (UniProt P19793); assay: Agonist activity at full length human RxRalpha heterodimer response element DR5 expressed in HEK293T cells co-expressing firefly luciferase assessed as firefly luciferase activity up to 100 uM incubated for 12 to 14 hrs by hybrid reporter gene assay; conditions: filed as agonist, dose microM <=100, time 12-14 hrs
T2 sequence (whole entry): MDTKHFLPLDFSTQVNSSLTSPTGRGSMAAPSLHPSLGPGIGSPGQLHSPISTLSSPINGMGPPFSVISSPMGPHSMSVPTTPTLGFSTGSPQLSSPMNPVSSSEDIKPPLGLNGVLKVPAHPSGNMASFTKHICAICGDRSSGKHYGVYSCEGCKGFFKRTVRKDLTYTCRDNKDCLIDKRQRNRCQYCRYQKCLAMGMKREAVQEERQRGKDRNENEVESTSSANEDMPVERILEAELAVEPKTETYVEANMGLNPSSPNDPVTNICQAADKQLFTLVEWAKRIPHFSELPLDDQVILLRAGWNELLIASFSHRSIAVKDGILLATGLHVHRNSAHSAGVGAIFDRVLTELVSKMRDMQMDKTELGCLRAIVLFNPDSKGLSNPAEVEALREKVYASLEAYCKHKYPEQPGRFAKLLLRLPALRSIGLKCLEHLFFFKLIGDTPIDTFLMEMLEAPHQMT
Procedure, shortened: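 Full-length receptor assay in HEK293T cells transiently cotransfected with pFR-Luc-DR5 reporter, human Nurr1 (pcDNA3.1-hNurr1-NE), human RXR (pSG5-hRXR) and SV40-renilla. Five hours post-transfection, compound was added in Opti-MEM with 0.1% DMSO for 12−14 h, then a dual-luciferase read-out. Firefly/renilla ×1000 gave RLU, expressed as fold over DMSO control. Duplicates, ≥3 independent experiments.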

T1 sequence (P43354 whole entry, the tested form may be a part): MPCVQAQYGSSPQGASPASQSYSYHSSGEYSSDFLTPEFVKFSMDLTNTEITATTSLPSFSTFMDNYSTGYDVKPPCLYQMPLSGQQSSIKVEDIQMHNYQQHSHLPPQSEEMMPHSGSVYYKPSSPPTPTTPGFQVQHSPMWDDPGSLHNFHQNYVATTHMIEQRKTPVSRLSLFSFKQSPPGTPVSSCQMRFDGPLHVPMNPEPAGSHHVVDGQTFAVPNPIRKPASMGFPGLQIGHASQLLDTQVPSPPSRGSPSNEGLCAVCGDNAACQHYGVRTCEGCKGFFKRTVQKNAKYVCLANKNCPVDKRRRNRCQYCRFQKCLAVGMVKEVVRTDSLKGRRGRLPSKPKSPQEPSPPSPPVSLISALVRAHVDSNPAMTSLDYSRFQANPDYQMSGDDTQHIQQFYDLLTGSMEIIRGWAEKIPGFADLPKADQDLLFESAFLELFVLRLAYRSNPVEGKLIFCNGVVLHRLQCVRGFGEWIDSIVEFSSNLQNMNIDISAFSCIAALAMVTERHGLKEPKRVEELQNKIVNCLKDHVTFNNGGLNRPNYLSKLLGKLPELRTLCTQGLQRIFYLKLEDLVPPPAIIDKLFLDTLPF

EC50 [2]: 12 µM
Compound: CCCCNc1cc(C)nc2c(Cl)cccc12

Activity [5]: inactive
Compound: Nc1ccc(Cl)c2ncccc12

Activity [5]: inactive
Compound: CCN(CC)CCCC(C)Nc1cc(C)nc2c(Cl)cccc12 (stereo not drawn)

EC50 [2]: 17 µM
Compound: Cc1cc(NC(C)C(C)C)c2cccc(Cl)c2n1 (stereo not drawn)

EC50 [2]: 49 µM
Compound: Nc1ccnc2c(Cl)cccc12

Activity [6]: inactive
Compound: Nc1cncc2c(Cl)cccc12

Activity [7]: inactive
Compound: CC(CCCN(C)C)Nc1cccc2c(Cl)cccc12 (stereo not drawn)

Activity [8]: Active
Compound: Cc1cc(N)c2cccc(Cl)c2n1

Activity [1]: inactive
Compound: Clc1ccc2c(Cl)ccnc2c1

Activity [5]: inactive
Compound: Nc1c(Cl)ccc2ncccc12

EC50 [2]: 33 µM
Compound: Cc1cc(N)c2ccc(Cl)cc2n1

EC50 [2]: 31 µM
Compound: Cc1cc(NC(C)C)c2cccc(Cl)c2n1

Activity [5]: inactive
Compound: CCN(CC)Cc1cc(Nc2cc(C)nc3c(Cl)cccc23)ccc1O

Continued, compound first:

Compound: Nc1ccnc2c(F)cccc12
Activity [1]: inactive

Compound: CCN(CC)Cc1cccc(Nc2ccnc3cc(Cl)ccc23)c1
EC50 [2]: 116 µM

Compound: Oc1ccc(Nc2ccnc3cc(Cl)ccc23)cc1
Activity [3]: inactive

Compound: Clc1ccc2cccnc2c1
IC50 [4]: 89 µM

Compound: Nc1cnc2cc(Cl)ccc2c1
Activity [1]: inactive

Compound: Nc1ccnc2cc(Cl)ccc12
EC50 [2]: 259 µM

Compound: Nc1ccc2ccc(Cl)cc2n1
Activity [5]: inactive

Compound: Nc1ccnc2ccccc12
Activity [1]: inactive

Compound: CC1CCC(Nc2ccnc3cc(Cl)ccc23)CC1 (stereo not drawn)
Activity [3]: inactive

Compound: O=C(OCC(O)CO)c1ccccc1Nc1ccnc2cc(Cl)ccc12 (stereo not drawn)
Activity [7]: inactive

Compound: Nc1cc(Cl)cc2ncccc12
EC50 [2]: 19 µM

Compound: Clc1ccc2c(NCc3ccccc3)ccnc2c1
Activity [7]: inactive

Compound: Nc1ccnc2c(C(F)(F)F)cccc12
Activity [1]: inactive

Compound: O=C(O)CCCNc1ccnc2cc(Cl)ccc12
IC50 [4]: 132 µM

Compound: Nc1ccnc2ccc(Cl)cc12
EC50 [2]: 117 µM
